Our source for the activity change, negative = activation values is PubChem BioAssay AID489031 (Sanford-Burnham Center for Chemical Genomics, 2010).

The campaign covered roughly 330,000 compounds. About 1,000 (0.3%) were called active. The full list was thinned out, with actives kept by preference. A number with no mark means an inactive call.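 The calls were made as follows: active = activity change at or below -40% at 20 µM; inactive = the rest.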

Chain of Apoptotic protease-activating factor 1 (Homo sapiens) (O14727 whole entry, looked up): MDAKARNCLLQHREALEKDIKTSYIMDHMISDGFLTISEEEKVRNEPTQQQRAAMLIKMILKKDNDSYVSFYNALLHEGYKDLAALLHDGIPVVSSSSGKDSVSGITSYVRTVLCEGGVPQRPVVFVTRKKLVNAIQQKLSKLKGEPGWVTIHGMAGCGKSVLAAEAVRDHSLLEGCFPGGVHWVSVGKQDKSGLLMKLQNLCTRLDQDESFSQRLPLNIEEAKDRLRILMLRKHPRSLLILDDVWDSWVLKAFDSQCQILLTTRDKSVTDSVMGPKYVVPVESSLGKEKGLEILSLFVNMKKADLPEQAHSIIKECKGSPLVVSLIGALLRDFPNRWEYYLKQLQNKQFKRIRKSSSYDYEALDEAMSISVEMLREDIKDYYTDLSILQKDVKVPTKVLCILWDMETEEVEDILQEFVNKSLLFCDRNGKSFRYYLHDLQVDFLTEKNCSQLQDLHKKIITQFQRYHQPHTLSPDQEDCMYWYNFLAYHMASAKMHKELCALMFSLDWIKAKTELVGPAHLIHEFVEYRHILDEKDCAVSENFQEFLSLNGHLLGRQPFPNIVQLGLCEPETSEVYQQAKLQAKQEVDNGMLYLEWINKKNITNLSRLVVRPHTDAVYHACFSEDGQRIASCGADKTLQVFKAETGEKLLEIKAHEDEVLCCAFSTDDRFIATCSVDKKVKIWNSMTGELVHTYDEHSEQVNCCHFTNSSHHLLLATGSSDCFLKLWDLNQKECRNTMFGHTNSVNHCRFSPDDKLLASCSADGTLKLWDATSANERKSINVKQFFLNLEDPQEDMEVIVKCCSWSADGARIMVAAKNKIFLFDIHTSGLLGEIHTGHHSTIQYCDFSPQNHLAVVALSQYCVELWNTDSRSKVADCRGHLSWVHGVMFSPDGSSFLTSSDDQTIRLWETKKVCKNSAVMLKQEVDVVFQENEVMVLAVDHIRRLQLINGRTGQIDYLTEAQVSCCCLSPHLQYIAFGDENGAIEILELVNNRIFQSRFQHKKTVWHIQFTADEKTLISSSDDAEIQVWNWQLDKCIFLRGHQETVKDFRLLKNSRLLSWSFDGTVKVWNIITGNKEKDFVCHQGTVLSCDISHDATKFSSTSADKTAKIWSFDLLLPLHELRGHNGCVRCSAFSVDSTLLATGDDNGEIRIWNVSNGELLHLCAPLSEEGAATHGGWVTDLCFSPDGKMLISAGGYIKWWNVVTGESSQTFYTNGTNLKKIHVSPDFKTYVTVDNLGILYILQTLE

The assay deals with Apoptotic protease-activating factor 1 (Homo sapiens) (UniProt O14727). The assay is described as follows: activators of human Apaf-1 apoptosome, primary screen, biochemical, DEVD-Rh110 fluorescence, uHTS (AID 489031). The conditions noted are these: Apaf-1 apoptosome caspase-3 activation, at 20 µM, active compounds read low. Put shortly:
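System: Reconstituted apoptosome of Apaf-1, cytochrome c, caspase-9, procaspase-3 | Reagent: dATP, cytochrome c, and (Z-DEVD)2-Rh110 caspase-3 substrate | Times: 30 min compound preincubation and 50 min reaction, both room temperature | Detection: Caspase-3-released Rh110 fluorescence, 540 nm emission, 480 nm excitation | Measure: Caspase-3 activity via Apaf-1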
Consider `COc1ccccc1OCC(=O)Nc1c2c(nn1-c1ccc(F)cc1)CS(=O)(=O)C2`, for which the activity change, negative = activation was -88% (active).
On to `COc1cc(C(=O)NCc2nnc(SCC(=O)Nc3nc4ccc(C)cc4s3)o2)cc(OC)c1OC`, for which the activity change, negative = activation was -87.4% (active).
Turning to `CC(C)n1cnc2c(NCc3ccccc3)cc(OCC3CCN(C)CC3)cc21`, the activity change, negative = activation is 96.4%.
For the molecule `CC(C)n1cnc2c(NCc3ccccc3)cc(N[C@@H](CO)Cc3ccccc3)cc21`, the activity change, negative = activation is 94.5%.
With `CC(C)c1ccccc1OCC(O)CN(CC(O)COc1cccc2ccccc12)C(C)C` (stereo unspecified), the activity change, negative = activation was 57.3%.
On to `C#C[C@]1(O)CC[C@H]2[C@@H]3CCC4=CC(=O)CC[C@@H]4[C@H]3CC[C@@]21CC`, for which the activity change, negative = activation is 1.24%.
On to `COc1ccc2sc(-c3ccccc3OC)c(-c3ccc(OCCN4CCCC4)cc3)c2c1`, for which the activity change, negative = activation is 73.4%.
For `COc1ccc(C2CC(c3ccccc3)Nc3ncnn32)cc1` (stereo unspecified), the activity change, negative = activation is -445% (active).
Regarding `CC(NC(=O)c1ccccc1SCC(=O)N1CCCC1)c1ccccc1` (stereo unspecified), the activity change, negative = activation was 41.6%.
As to `Nc1cc(C(F)(F)F)ccc1N1CCOCC1`, the activity change, negative = activation is -185% (active).
With `CCN1C(=NCc2ccc(OC)cc2)N[C@@H](CCc2ccccc2)[C@H](C(=O)NCc2ccc(OC)cc2)[C@H]1C`, the activity change, negative = activation is 40.4%.
For `Cc1ccc(S(=O)(=O)N2CCN(C(=O)c3ccccc3-c3nc4ccccc4s3)CC2)c(C)c1`, the activity change, negative = activation is 40.3%.
With `CCCCCCCCCCOC(=O)Cn1c(COc2cccc(OC)c2)[n+](C)c2ccccc21` the figure was 65.3%.
Take `CCN(CC)CCOc1ccc2c(c1)C(=NNC(=O)c1ccccn1)c1cc(OCCN(CC)CC)ccc1-2`: the activity change, negative = activation was 52.5%.
As for `O=[N+]([O-])c1c(NCCO)cc(Sc2nc3ccccc3s2)c2nonc12`, the activity change, negative = activation was 90.7%.
As for `C=CC1=C(C(=O)O)N2C(=O)[C@@H](NC(=O)/C(=N/OCC(=O)O)c3csc(N)n3)[C@H]2SC1`, the activity change, negative = activation is -112% (active).
As to `COc1ccc(C(CNC(=O)c2ccc(S(=O)(=O)Nc3ccccc3F)cc2)N(C)C)cc1` (stereo unspecified), the activity change, negative = activation is 56.5%.
As for `CCOC(=O)N1CCC(NC(=O)C(C)n2c3ccccc3c3cnn(C)c(=O)c32)CC1` (stereo unspecified), the activity change, negative = activation is 44.6%.
`C=CC1=C(C(=O)O)N2C(=O)[C@@H](NC(=O)/C(=N\OCC(=O)O)c3csc(N)n3)[C@H]2SC1`: the activity change, negative = activation is -78% (active).
On to `CCC(=O)Nc1c(S(=O)(=O)c2ccccc2)c2nc3ccccc3nc2n1Cc1ccccc1`, for which the activity change, negative = activation is 49.2%.
For the molecule `CC1CC(=S)Nc2ccccc2N1Cc1ccccc1` (stereo unspecified), the activity change, negative = activation was 41.4%.
With `COc1ccc(C2c3ccc(O)cc3Oc3ncn(CCCO)c(=N)c32)cc1OC` (stereo unspecified) the figure was -43.4% (active).
The result for `Cc1ccc2nc(N3CCN(C(=O)c4ccco4)CC3)sc2c1` reads 41.9%; that for `c1ccc2c(CCN3CCNC[C@H]3Cc3cccc4ccccc34)cccc2c1`, 67%; that for `Cc1[nH]n(-c2ccccc2)c(=O)c1/C=N/NC(=O)c1ccoc1C`, 61.5%.
As for `CCCC(=O)Nc1nc2ccc(NC(=O)c3c(F)c(F)c(OC)c(F)c3F)cc2s1`, the activity change, negative = activation was -393% (active).
For `Cc1ccc(S(=O)(=O)c2c(N)n(C)c3nc4ccccc4nc23)cc1`, the activity change, negative = activation was -405% (active).
Regarding `CC(=O)NC(=S)NNC(=O)c1ccc(Br)cc1`, the activity change, negative = activation is -56.7% (active).
With `CC1=NN(c2ccc(Cl)c(C(=O)O)c2)C(=O)/C1=C/c1ccc(-c2ccccc2[N+](=O)[O-])o1` the figure was 42.9%.
`CCCCN(CCCC)CCC(O)c1cc2c(Cl)cc(Cl)cc2c2cc(C(F)(F)F)ccc12` (stereo unspecified): the activity change, negative = activation is 48.9%.
As for `CCN(CC(=O)NCc1cccs1)C(=O)c1cccc(S(=O)(=O)Nc2ccccc2OC)c1`, the activity change, negative = activation was 60.2%.
For `CCc1ccc(CNC(=O)C2CCN(c3nnc(C)c4c(C)n(-c5ccc(C)cc5)nc34)CC2)cc1`, the activity change, negative = activation is 42.3%.
The result for `Cc1ccc(-c2nc(SCC(=O)Nc3ccccc3OC(F)F)c3c(C)c(C(=O)O)sc3n2)cc1` reads -98.5% (active); that for `Cc1ccsc1/C=N/NC(=O)Cc1cc(=O)[nH][nH]1`, 58.3%; that for `CN(C)S(=O)(=O)c1ccc(C(=O)NCCN=C2NS(=O)(=O)c3ccccc32)cc1`, -486% (active).
For the molecule `COc1ccc(OCCCC(=O)NCCc2ccccc2)cc1`, the activity change, negative = activation is -144% (active).
As for `COc1ccccc1C1C(C#N)=C(N)Oc2c1c(-c1ccccc1)nn2-c1ccccc1` (stereo unspecified), the activity change, negative = activation is 42.2%.
Take `COc1ccc2c(c1)CCNC2Cc1ccc(OC)c(O)c1` (stereo unspecified): the activity change, negative = activation was -42.7% (active).
With `CC[N+](C)(CC)CCC[n+]1c(-c2ccccc2)c2cc(N)ccc2c2ccc(N)cc21` the figure was 98.2%; with `CCCC[C@@H]1CN=C(N)N1CCc1cc(C(F)(F)F)cc(C(F)(F)F)c1`, 52.3%.
`CN1CCN(c2ccccc2NC(=O)COc2ccc(C3CCCCC3)cc2)CC1`: the activity change, negative = activation is 43.6%.
Turning to `Brc1ccc(/C=N/N2CCN(C3c4ccccc4-c4ccccc43)CC2)s1`, the activity change, negative = activation is -255% (active).
With `COc1ccc(S(=O)(=O)/N=C2\C=C(NS(=O)(=O)c3ccccc3)C(=O)c3ccccc32)cc1` the figure was 79.2%; with `Cc1ccc(S(=O)(=O)C(C#N)c2nc3ccccc3nc2N2CCCC2)cc1C` (stereo unspecified), 60%.
As for `CN1CC(=O)N=C1N`, the activity change, negative = activation is 3.64%.
With `O=C1NNC(c2ccccc2)=N/C1=C\c1ccc(Cl)cc1` the figure was 50.6%.
With `CCOC(=O)N1CCC(c2cc(=O)n(-c3ccccc3)[nH]2)CC1` the figure was 86.7%.
Take `COCC(C)OC(=O)c1c(N)n(CCCN2CCOCC2)c2nc3ccccc3nc12` (stereo unspecified): the activity change, negative = activation was 50.9%.
As for `CC(=O)N(C1=C(Cl)C(=O)c2ccccc2C1=O)c1ccc(C(=O)O)cc1`, the activity change, negative = activation was 89%.
Take `OC(CNCC1CCCO1)Cn1c2ccc(Br)cc2c2cc(Br)ccc21` (stereo unspecified): the activity change, negative = activation is 43.4%.
On to `C#CCOCCOCCOCCNc1nc(N2CCN(C(=O)CCCCCCCCCCNC(=O)[C@H]([C@@H](C)CC)n3cc(CCCCN=C(N)N)nn3)CC2)nc(N2CCN(C(=O)CCCCCCCCCCNC(=O)[C@H](CO)n3cc(CCCSC)nn3)CC2)n1`, for which the activity change, negative = activation was 59.2%.
Regarding `COc1ccc(N(CCC(=O)NCCc2ccccc2)S(=O)(=O)c2ccc(C)cc2C)cc1`, the activity change, negative = activation was 54.9%.
Take `COc1ccc(S(=O)(=O)N2CCCCC2)cc1NC(=O)c1cc([N+](=O)[O-])ccc1N1CCOCC1`: the activity change, negative = activation was -42.8% (active).
For the molecule `O=S(=O)(Nc1ccc(O)c2ccccc12)c1ccc(OC(F)(F)F)cc1`, the activity change, negative = activation is 60.9%.
The result for `O=C(Nc1cccc(C(F)(F)F)c1)c1cnccn1` reads -50.6% (active).
As for `CCc1nn(CCCN2CCN(c3cccc(Cl)c3)CC2)c(=O)n1CCOc1ccccc1`, the activity change, negative = activation was 23.5%.
As to `CC(=O)CCC(=O)c1ccc2ccccc2c1`, the activity change, negative = activation is -178% (active).
With `CCOCCc1c(O)nc(SCC(=O)NCc2ccco2)[nH]c1=O` the figure was -133% (active); with `COC1=C(N2CCOCC2)C(=O)c2ccccc2C1=O`, 65.8%.
As to `C#CCOCCOCCOCCNc1nc(N2CCN(C(=O)CCCCCCCCCCNC(=O)[C@H](CCCCN)n3cc(C)nn3)CC2)nc(N2CCN(C(=O)CCCCCCCCCCNC(=O)[C@H](CO)n3cc(CCCSC)nn3)CC2)n1`, the activity change, negative = activation was 59.7%.
In the case of `O=C(CCNS(=O)(=O)c1ccccc1)NCCSc1ccc(Br)cc1`, the activity change, negative = activation was 58.6%.
In the case of `Cc1cc(NC(=O)c2cccc(N3C(=O)CCC3=O)c2)no1`, the activity change, negative = activation is -110% (active).
In the case of `C=CCC[C@H](Cc1ccc(F)cc1)C(=O)OC[C@@H](NC(=O)[C@@H](CC=C)CC(=O)N[C@H](CO)Cc1ccccc1)C(C)(C)C`, the activity change, negative = activation was 40.6%.
For the molecule `O=C(CSc1nc2ccccc2c(=O)[nH]1)Nc1nc(-c2ccc(Br)cc2)cs1`, the activity change, negative = activation was -74% (active).
With `CN(C)S(=O)(=O)c1ccc2oc(SCC(=O)Nc3ccccc3F)nc2c1` the figure was 61.1%; with `NC[C@H](Cc1ccccc1)NCCc1cc(C(F)(F)F)cc(C(F)(F)F)c1`, 60.8%; with `O=C(Cc1cc(=O)[nH][nH]1)N/N=C/c1ccccc1[N+](=O)[O-]`, 40.8%.
For the molecule `COc1cccc(-c2sc3ccc(OC)cc3c2-c2ccc(OCCN3CCCCC3)cc2)c1`, the activity change, negative = activation was 61.8%.
Turning to `O=C(NCc1ccccn1)c1ccc2nc(-c3ccco3)c(-c3ccco3)nc2c1`, the activity change, negative = activation is 60.6%.
For the molecule `CN(C)CCCN(C(=O)c1ccc(S(=O)(=O)N2CCCCCC2)cc1)c1nc2ccc(Br)cc2s1`, the activity change, negative = activation was 60.4%.
In the case of `O=C(CCCN1CCc2[nH]c3ccc(F)cc3c2C1)c1ccc(F)cc1`, the activity change, negative = activation was 65%.
For `Cc1[nH][nH]c(=O)c1C(c1ccc(-c2ccc(Cl)cc2)o1)c1c(C)[nH][nH]c1=O`, the activity change, negative = activation was 85.8%.
Consider `O=C(CN1C(=O)C2C3C=CC(C3)C2C1=O)NCCc1ccccc1Cl` (stereo unspecified), for which the activity change, negative = activation is -99.8% (active).
Consider `C[C@@H](CN1CCC[C@H]1CN1C(N)=NC[C@@H]1Cc1ccccc1)N1C[C@@H](Cc2ccccc2)N(CCCC2CCCC2)C1=N`, for which the activity change, negative = activation is 70.9%.
Regarding `O=[N+]([O-])c1ccc2nc(-c3ccccn3)[nH]c2c1`, the activity change, negative = activation was -143% (active).
As for `CCOc1ccc(N=C2NC(=O)S/C2=C\c2ccc(O)cc2)cc1`, the activity change, negative = activation is -72% (active).
As for `CC(=O)N=c1ncn(CC(COC(C)=O)OC(C)=O)c2nc[nH]c12` (stereo unspecified), the activity change, negative = activation was 74.2%.
With `CCCCNC(=O)C(C)N(CCN(C)C)C(=O)CCCN1C(=O)NC(c2ccc(Cl)cc2)C(C(=O)OCc2ccccc2)=C1C` (stereo unspecified) the figure was 57.1%; with `C=C(C)C(=O)Nc1cccc(C2=NOC3(C2)C[C@H](C(N)=O)N(C(=O)C(c2ccccc2)c2ccccc2)C3)c1` (stereo partly specified), -78.2% (active).
For `CCCCCCCCCCOC(=O)Cn1c(COc2ccc(C)cc2)[n+](C)c2ccccc21`, the activity change, negative = activation is 77.7%.
Regarding `CCC(C)(C)c1ccc(OCC(=O)N(C)C)c(C(C)(C)CC)c1`, the activity change, negative = activation is 56.5%.
On to `COCCNC(=O)Nc1ccc2nc(-c3ccco3)c(-c3ccco3)nc2c1`, for which the activity change, negative = activation is 64.8%.
The result for `Nc1ccc2nn(-c3ccc(Cl)cc3)nc2c1` reads 83.8%; that for `COc1ccc(/C=C2/C(=O)N(c3ccccc3)N=C2C)c(OC)c1`, 80.1%; that for `Cc1nn(CC(=O)Nc2ccc(C#N)cc2)c(C)c1[N+](=O)[O-]`, -116% (active).
Take `Oc1c(C=Nc2cccc3nsnc23)ccc2ccccc12`: the activity change, negative = activation is 95.8%.
